From ChEMBL document CHEMBL1123888, “Aldosterone antagonists. 2. Synthesis and biological activities of 11,12-dehydropregnane derivatives” (J Med Chem, 1987) come the findings set out here.

Structures are written as SMILES. Activity calls are given as the source filed them. The rule behind the calls is not given here.

The target in assay [1] is T1, Mineralocorticoid receptor (Rattus norvegicus) (UniProt P22199).
T1 sequence (whole entry): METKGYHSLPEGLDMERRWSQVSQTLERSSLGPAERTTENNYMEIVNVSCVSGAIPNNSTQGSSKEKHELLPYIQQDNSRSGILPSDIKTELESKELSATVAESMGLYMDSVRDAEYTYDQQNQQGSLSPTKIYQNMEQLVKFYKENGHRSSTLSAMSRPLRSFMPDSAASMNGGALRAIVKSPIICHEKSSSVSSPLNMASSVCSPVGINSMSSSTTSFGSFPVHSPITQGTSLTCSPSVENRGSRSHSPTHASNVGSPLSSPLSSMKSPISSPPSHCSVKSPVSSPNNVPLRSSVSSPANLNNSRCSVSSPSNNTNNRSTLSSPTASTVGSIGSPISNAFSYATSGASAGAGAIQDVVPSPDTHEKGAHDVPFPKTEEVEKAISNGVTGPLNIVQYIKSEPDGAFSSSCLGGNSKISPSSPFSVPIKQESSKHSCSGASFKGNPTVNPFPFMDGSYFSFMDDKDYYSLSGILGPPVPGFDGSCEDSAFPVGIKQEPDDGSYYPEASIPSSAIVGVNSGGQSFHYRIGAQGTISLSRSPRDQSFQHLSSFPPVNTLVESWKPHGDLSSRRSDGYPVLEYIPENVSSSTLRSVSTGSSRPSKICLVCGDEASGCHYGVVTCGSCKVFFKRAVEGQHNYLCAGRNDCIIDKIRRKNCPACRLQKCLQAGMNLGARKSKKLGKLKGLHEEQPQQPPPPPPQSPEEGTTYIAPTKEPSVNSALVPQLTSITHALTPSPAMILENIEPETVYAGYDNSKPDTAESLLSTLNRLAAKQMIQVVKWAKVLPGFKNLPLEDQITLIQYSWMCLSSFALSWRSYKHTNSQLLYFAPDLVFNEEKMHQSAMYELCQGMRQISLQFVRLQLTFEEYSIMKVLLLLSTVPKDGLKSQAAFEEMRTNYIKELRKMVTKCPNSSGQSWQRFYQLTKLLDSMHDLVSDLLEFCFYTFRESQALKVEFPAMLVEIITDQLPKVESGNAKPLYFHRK
Briefly: Relative binding affinity to the rat mineralocorticoid receptor determined in rat renal cytosol using [3]Ald as ligand. The method, boiled down: (§1)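 Renal cytosol came from male Sprague-Dawley rats (4-8 weeks) adrenalectomized bilaterally 1 or 2 days earlier. It was incubated with various competitor concentrations and about 1 nM [3H]Ald for 42-48 h at 0 °C or 100-120 min at 25 °C. Bound and free steroid were separated by DCC.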

Assay [2] has as its target T1, Mineralocorticoid receptor (Rattus norvegicus). Briefly: Antagonist activity against Mineralocorticoid receptor was determined after subcutaneous administration in Male Sprague Dawley rats. The format is functional, organism-based. The procedure, abridged: (§2)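 Male rats were bilaterally adrenalectomized (bioassay modified from Kagawa). Ald (1 µg/kg) was given sc, immediately followed by test compound in sesame oil sc or orally. Urine was collected from 2 to 6 h after steroid. Potency came from the urinary Na/K ratio of sample versus control, with 95% confidence limits.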

Assay [3] has the same target. Briefly: Antagonist activity against Mineralocorticoid receptor after oral administration in Male Sprague Dawley rats; (-) = negative. The format is functional, organism-based. The procedure, abridged:
as §2

For assay [4] the target is unchanged. Briefly: Antagonist activity against Mineralocorticoid receptor after po administration in Male Sprague Dawley rats; (+) =positive. Format: functional, organism-based. To be noted: filed as antagonist. The method, boiled down: as §2
The target is the same in assay [5]. Put plainly: Relative binding affinity against mineralocorticoid receptor determined in rat renal cytosol using [3]Ald as ligand. The method, boiled down:
as §1

Assay [6] has the same target. Briefly: Relative potency compared to Aldosterone;Range 4.3-23. The format is functional.
The target of assay [7] is T2, Progesterone receptor (Rattus norvegicus) (UniProt Q63449).
T2 sequence (whole entry): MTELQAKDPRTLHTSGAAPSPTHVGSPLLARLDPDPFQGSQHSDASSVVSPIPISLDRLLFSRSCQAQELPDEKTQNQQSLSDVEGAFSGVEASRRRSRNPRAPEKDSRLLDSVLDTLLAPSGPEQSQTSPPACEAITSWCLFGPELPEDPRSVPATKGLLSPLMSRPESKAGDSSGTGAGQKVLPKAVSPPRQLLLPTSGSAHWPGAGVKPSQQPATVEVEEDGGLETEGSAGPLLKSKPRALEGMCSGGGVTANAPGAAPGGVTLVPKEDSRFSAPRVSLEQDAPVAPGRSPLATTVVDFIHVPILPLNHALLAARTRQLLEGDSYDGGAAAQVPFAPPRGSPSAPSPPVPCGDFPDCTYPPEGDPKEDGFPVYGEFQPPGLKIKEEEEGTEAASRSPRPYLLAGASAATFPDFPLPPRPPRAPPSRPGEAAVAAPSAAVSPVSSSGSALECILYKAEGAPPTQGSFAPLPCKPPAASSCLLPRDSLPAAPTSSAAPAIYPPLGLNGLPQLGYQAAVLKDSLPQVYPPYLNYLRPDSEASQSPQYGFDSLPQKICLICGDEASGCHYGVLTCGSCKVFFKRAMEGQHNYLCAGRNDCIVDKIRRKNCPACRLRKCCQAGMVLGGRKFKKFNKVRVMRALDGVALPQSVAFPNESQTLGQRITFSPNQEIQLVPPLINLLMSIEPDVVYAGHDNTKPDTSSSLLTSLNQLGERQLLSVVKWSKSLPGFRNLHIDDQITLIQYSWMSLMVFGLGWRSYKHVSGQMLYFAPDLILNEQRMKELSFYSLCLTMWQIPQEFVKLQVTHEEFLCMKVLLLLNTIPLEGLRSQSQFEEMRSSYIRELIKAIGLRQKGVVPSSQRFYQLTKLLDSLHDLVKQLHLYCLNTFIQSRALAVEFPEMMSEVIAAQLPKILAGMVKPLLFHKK
Briefly: Relative binding affinity against progesterone receptor determined in rat […] cytosol using [3H]DHT as ligand.

Assay [8] addresses T1, Mineralocorticoid receptor (Rattus norvegicus). Briefly: Antagonist activity against Mineralocorticoid receptor after subcutaneous administration in Male Sprague Dawley rats; (+) =positive. To be noted: filed as antagonist. The format is functional, organism-based. The procedure, abridged: as §2
For assay [9] the target is unchanged. Put plainly: Antagonist activity against Mineralocorticoid receptor after oral administration in Male Sprague Dawley rats; (+) =positive. The settings on record: filed as antagonist. The format is functional, organism-based. The procedure, abridged:
as §2

For assay [10] the target is unchanged. Put plainly: Antagonist activity against Mineralocorticoid receptor after po administration in Male Sprague Dawley rats; (-) = negative. The format is functional, organism-based. The procedure, abridged: as §2
The species entered for assay [11] is Rattus norvegicus. Put plainly: Displacement of [3H]promegestone from progestin receptor of rat uterine cytosol at 0 degree Centigrade. The procedure, abridged: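 Uteri from estradiol-primed rats supplied the cytosol. It was incubated with various competitor concentrations and about 1 nM [3H]promegestone for 16-20 h at 0 °C. Bound and free steroid were separated by DCC. RBA (progesterone = 100%) = 100 × ratio of the 50%-inhibition concentrations of standard and competitor.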
In general terms: Loss of bound radioactivity is the signal in a displacement assay; it reports binding, not function.

Assay [12] addresses T3, Androgen receptor (Rattus norvegicus) (UniProt P15207).
T3 sequence (whole entry): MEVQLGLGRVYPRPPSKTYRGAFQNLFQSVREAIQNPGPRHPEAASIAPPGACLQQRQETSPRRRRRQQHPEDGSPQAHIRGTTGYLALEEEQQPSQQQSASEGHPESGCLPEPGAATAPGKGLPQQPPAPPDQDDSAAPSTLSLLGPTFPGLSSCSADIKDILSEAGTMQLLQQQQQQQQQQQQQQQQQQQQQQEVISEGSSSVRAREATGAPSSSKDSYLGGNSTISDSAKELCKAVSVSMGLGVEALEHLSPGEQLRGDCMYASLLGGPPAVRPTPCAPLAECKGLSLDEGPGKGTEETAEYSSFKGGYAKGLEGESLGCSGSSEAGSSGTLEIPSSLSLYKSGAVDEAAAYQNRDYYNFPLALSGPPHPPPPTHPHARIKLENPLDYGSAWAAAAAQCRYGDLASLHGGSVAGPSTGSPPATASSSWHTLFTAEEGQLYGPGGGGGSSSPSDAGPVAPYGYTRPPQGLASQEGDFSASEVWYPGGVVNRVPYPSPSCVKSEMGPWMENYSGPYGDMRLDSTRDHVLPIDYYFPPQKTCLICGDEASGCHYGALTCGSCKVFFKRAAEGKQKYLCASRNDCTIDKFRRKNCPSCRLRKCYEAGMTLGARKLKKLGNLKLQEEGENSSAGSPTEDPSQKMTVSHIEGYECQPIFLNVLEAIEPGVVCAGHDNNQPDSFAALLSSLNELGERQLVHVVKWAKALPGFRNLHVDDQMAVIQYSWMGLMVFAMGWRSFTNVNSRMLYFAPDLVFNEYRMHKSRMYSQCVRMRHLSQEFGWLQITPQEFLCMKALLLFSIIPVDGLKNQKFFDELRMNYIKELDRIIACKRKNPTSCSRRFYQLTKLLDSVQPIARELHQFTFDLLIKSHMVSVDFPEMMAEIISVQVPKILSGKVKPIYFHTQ
Put plainly: Relative anti-androgenic activity as suppressive effect on weight increase of ventral prostate in castrated immature rats given testosterone propionate (95% confidence limit). The format is functional. The settings on record: Prostate gland. The method, boiled down:
(§3)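 Male Sprague-Dawley rats (3 weeks old) were castrated 3 days earlier. […] Suppression of accessory sex organ weight gain gave relative antiandrogenic activity.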

The target of assay [13] is T1, Mineralocorticoid receptor (Rattus norvegicus). Put plainly: (§4) Relative anti-mineralocorticoid potency compared to Spironolactone after oral administration. The format is functional, organism-based. The method, boiled down:
as §2

Assay [14] has the same target. The description is as §4. Format: functional, organism-based. The procedure, abridged: as §2
The source holds these as a separate data set.

Assay [15] concerns the target T3, Androgen receptor (Rattus norvegicus). Briefly: Relative anti-androgenic activity as suppressive effect on weight increase of seminal vesicle in castrated immature rats given testosterone propionate (95% confidence limit). The format is functional. The procedure, abridged:
as §3

Assay [16] deals with T1, Mineralocorticoid receptor (Rattus norvegicus). Briefly: Relative potency against mineralocorticoid receptor. The format is functional. The procedure, abridged:
as §2

The target is the same in assay [17]. Put plainly: In vivo relative Mineralocorticoid activity in Male Sprague-Dawley rats. Format: functional, organism-based.
Assay [18] has the same target. Put plainly: Agonist activity against Mineralocorticoid receptor was determined after subcutaneous administration in Male Sprague Dawley rats; (+) =positive. Format: functional, organism-based. The settings on record: filed as agonist.
Assay [19] has the same target. Briefly: Relative potency compared to Aldosterone; Range is 177-1340. The format is functional.
For assay [20] the target is unchanged. Put plainly: Agonist activity against Mineralocorticoid receptor after subcutaneous administration in Male Sprague Dawley rats; (-) = negative. The format is functional, organism-based.

On to `CC(=O)S[C@@H]1CC2=CC(=O)C=CC2(C)C2C=CC3(C)C(C4CC4[C@@]34CCC(=O)O4)C21` (stereo partly specified), for which the RBA in [1] is 350%; in assay [5] it was 91%; in assay [7], 23%. Also, the result in assay [2] and in assay [3] was inactive. Further, the Activity entry in assay [4] is “Antagonist”. In assay [6], the Relative potency is 4.3.
For the compound `CC12C=CC(=O)C=C1C=CC1C2C=CC2(C)C1CC[C@@]21CCC(=O)O1` (stereo partly specified), the RBA in assay [1] was found to be 20%; in assay [5] it was 22%; in assay [11] it was 1.6%. Besides, the Activity result in assay [8] is “Antagonist”; in [9] it was “Antagonist”; in [12], 0.42; in assay [15], 0.14. For the same compound, the result in assay [10] was inactive. For the same compound, the Relative potency was 0.93 in assay [13] and 2.08 in assay [14].
In the case of `C[C@]12CCC(=O)C=C1CC[C@@H]1[C@@H]2[C@@H](O)C[C@]2(C=O)[C@@H](C(=O)CO)CC[C@@H]12`, in assay [16], the Relative potency turned out to be 1. Also, the Relative activity in assay [17] came to 30.
Regarding `CC12CCC(=O)C=C1CCC1C2C=CC2(C)C1CC[C@@]21CCC(=O)O1` (stereo partly specified), the RBA in assay [1] was determined as 440%; in [5], 570%; in [11], 53%. Moreover, the outcome in [2] was inactive. In addition, the Activity entry in assay [18] is “Agonist”. In addition, in assay [19], the Relative potency was determined as 177.
Turning to `CC12CCC(=O)C=C1[C@H]1C[C@H]1C1C2C=CC2(C)C1CC[C@@]21CCC(=O)O1` (stereo partly specified), the figures for the RBA in [1], in assay [5] and in assay [7] were 110%, 88% and 6.7%, respectively. For the same compound, in assay [8], the Activity result was “Antagonist”. Also, the result in assay [20] was inactive. In [14], this compound had a Relative potency of 1.48.
